Folding enthalpy and Tm data for 37 sequences are collected here from the array DNA melting data of Ke et al. (doi:10.1101/2024.01.08.574731).

A short description of data set [1]: folding enthalpy; higher = less favourable; fluorescence melt of hairpins on a sequencing array, two-state fit. To be noted: sodium 0.088 M. The method in brief:
(§1)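 Melting temperature and folding enthalpy were obtained by bootstrapped two-state fitting. Fits used Cy3 fluorescence of library hairpins with annealed Cy3 and quencher oligos on a sequenced MiSeq flow cell, imaged in 50 mM Na-HEPES pH 8.0, 25 mM NaCl in 2.5 °C steps up to 60 °C and normalised to pre-quench Cy3 and control constructs. Four replicates were combined by inverse-variance weighting, and fitted temperatures were raised by 9.35 °C to match UV melts.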

The nature of data set [2]: melting temperature; fluorescence melt of hairpins on a sequencing array, two-state fit, raised by 9.35 °C to match UV melts. Conditions: sodium 0.088 M. In a few lines: as §1

On to GATCCATAGTTGGATC ((((((....)))))), for which, in data set [1], the folding enthalpy is -33.2 kcal/mol. Further, the Tm in data set [2] amounted to 50.6 °C.
In the case of GATCAAGCGATTGATC ((((((....)))))), the folding enthalpy in data set [1] was -39.6 kcal/mol. In addition, the Tm in data set [2] is 48 °C.
As for GGCGCCGGAAACAGCGCC (((((.(....).))))), the folding enthalpy in data set [1] was -34.8 kcal/mol. For the same sequence, the Tm in data set [2] amounted to 65.2 °C.
For GTATGAGAAATCATAC ((((((....)))))) the same measures were -31.4 kcal/mol and 44.4 °C.
For GCGTAATACGC ((((...)))) the same measures were -18.7 kcal/mol and 51.9 °C.
For the sequence GGGCTTGCGAAAGCACCC (((..(((....)))))), in data set [1], the folding enthalpy is -15.8 kcal/mol. In data set [2], the Tm came to 45.6 °C.
The like results for GCACTGCGAAAGCAGCGC ((.((((....)))).)) were, in that order, -28.9 kcal/mol and 69.1 °C.
The like results for GATCGGTCTACCGATC ((((((....)))))) were, in that order, -39.3 kcal/mol and 62.3 °C.
The like results for GATCGACGCATCGATC ((((((....)))))) were, in that order, -32.6 kcal/mol and 52.6 °C.
On to GTATGCGAAAGCATATAC ((((((....)))..))), for which the folding enthalpy in data set [1] is -11 kcal/mol. In addition, the Tm in data set [2] is 42.2 °C.
As for GCGACATTTCGC ((((....)))), the folding enthalpy in data set [1] is -22 kcal/mol. In data set [2], the Tm was determined as 48.8 °C.
For GCGGTCACCGC ((((...)))) the same measures were -23.8 kcal/mol and 63 °C.
For GATCCGATGTCGGATC ((((((....)))))) the same measures were -37.6 kcal/mol and 61.6 °C.
For GTTATCGGAAACGACAAC (((.(((....))).))) the same measures were -19.8 kcal/mol and 36.4 °C.
GACGACGAAAGTCACGTC ((((((....)))..))): the folding enthalpy in data set [1] was -19.6 kcal/mol. The Tm in data set [2] was 41.1 °C.
For the sequence GATCAGTTAGCTGATC ((((((....)))))), the folding enthalpy in data set [1] was -40.2 kcal/mol. The Tm in data set [2] is 53.1 °C.
With GCTCACGAAAGTGATAGC ((((((....)))..))), in data set [1], the folding enthalpy is -17.4 kcal/mol. The Tm in data set [2] was 47.4 °C.
The like results for GAGAGGCGAAAGCCCTC (((.(((....)))))) were, in that order, -14.2 kcal/mol and 55.7 °C.
The like results for GATAACGAAAGTTAATC ((((((....))).))) were, in that order, -15.4 kcal/mol and 30.7 °C.
The like results for GCAGCTGGAAACAGCCGC ((.((((....)))).)) were, in that order, -29.3 kcal/mol and 50.6 °C.
For the sequence GCGATGTGTCGC ((((....)))), the folding enthalpy in data set [1] was -28.6 kcal/mol. The Tm in data set [2] came out at 57 °C.
The like results for GTACCCGAAAGGGCTAC ((((((....))).))) were, in that order, -15.3 kcal/mol and 40.2 °C.
With GCAAACGAAAGTTCTGC ((((((....))).))), the folding enthalpy in data set [1] is -20.5 kcal/mol. Also, the Tm in data set [2] was determined as 37.2 °C.
For GTGGCTGGAAACAGCTGC (..((((....))))..) the same measures were -15.6 kcal/mol and 47.4 °C.
As for GCAAGCGAAAGCTCATGC ((((((....)))..))), the folding enthalpy in data set [1] was -12.5 kcal/mol. In addition, the Tm in data set [2] turned out to be 35.2 °C.
For GACAGCGGAAACGCTGCC (.(((((....))))).), the folding enthalpy in data set [1] is -11.5 kcal/mol. The Tm in data set [2] was found to be 52.6 °C.
In the case of GAGCAAGGAAACTCGCTC ((((.((....)).)))), the folding enthalpy in data set [1] was -30.8 kcal/mol. The Tm in data set [2] amounted to 40.6 °C.
The like results for GAGAACGGAAACATTCTC (((((.(....).))))) were, in that order, -23.5 kcal/mol and 30.1 °C.
In the case of GTGTTGCCGAAAGGCCAC (((..(((....)))))), the folding enthalpy in data set [1] is -10.3 kcal/mol. Moreover, the Tm in data set [2] was found to be 57.8 °C.
For CGTGCGGAAACGCCACG ((((((....))).))) the same measures were -25.4 kcal/mol and 53.8 °C.
The like results for GAGTTTACGAAAGTACTC (((..(((....)))))) were, in that order, -12.6 kcal/mol and 30 °C.
The like results for GACTGCGAAAGCAAGTC ((((((....))).))) were, in that order, -21.3 kcal/mol and 56.1 °C.
For the sequence TTACTGAAAAGTAA (((((....))))), the folding enthalpy in data set [1] is -8.68 kcal/mol. The Tm in data set [2] was found to be 26.7 °C.
For GCCACGCGAAAGCGTCGC ((.((((....)))).)) the same measures were -16.1 kcal/mol and 60.2 °C.
The like results for GATCTTCATCAAGATC ((((((....)))))) were, in that order, -29.9 kcal/mol and 40.3 °C.
The like results for GATCCCCCTGGGGATC ((((((....)))))) were, in that order, -36.1 kcal/mol and 67.5 °C.
In the case of GCTTGGCGAAAGCCCTGC ((..(((....)))..)), the folding enthalpy in data set [1] is -13.6 kcal/mol. For the same sequence, in data set [2], the Tm was determined as 40.2 °C.
